Results from publication PMC8502542 (International Journal of Nanomedicine, 2021).

Legend:
[1] = plasma, after administration; cited from earlier work
[2] = system: MIA PaCa-2 cell line; assay: MTT cytotoxicity and combination index; type: cell-based, human; settings: MIA PaCa-2, MTT, 72 hours
Procedure, shortened: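 MIA PaCa-2 (ATCC) seeded at 3×10^3 cells/well and grown 24 h at 37°C, 5% CO2. Exposed 72 h to test compound (DMSO solution, solvent-based, or albumin nanoparticle form) at 0.01, 0.1, 1, 5, 10, 50, 100 and 1000 ng/mL. MTT (0.5 mg/mL) added for 2 h, formazan dissolved in DMSO, A550 read. Survival expressed as % of control wells.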

Structure (SMILES) | initial half-life (T1/2,initial) [1] [min] | IC50, weight ratio CFZ:PTX 1: 0 ([2]; CFZ form alone) [ng/mL] | IC50, weight ratio CFZ:PTX 0: 1 ([2]; PTX form alone) [ng/mL]
CC(C)C[C@H](NC(=O)[C@H](CCc1ccccc1)NC(=O)CN1CCOCC1)C(=O)N[C@@H](Cc1ccccc1)C(=O)N[C@@H](CC(C)C)C(=O)[C@@]1(C)CO1 [CFZfree, carfilzomib] | < 20 | 8.90 | –
CC(=O)O[C@H]1C(=O)[C@@]2(C)[C@H]([C@H](OC(=O)c3ccccc3)[C@]3(O)C[C@H](OC(=O)[C@H](O)[C@@H](NC(=O)c4ccccc4)c4ccccc4)C(C)=C1C3(C)C)[C@]1(OC(C)=O)CO[C@@H]1C[C@@H]2O [PTXfree, paclitaxel] | – | – | 0.44
